Consider 2 compounds from article PMC3104004 (European Journal of Nuclear Medicine and Molecular Imaging, 2011).

Series [1] relates to kidney of PC-3-bearing mice. The note with it: PC-3-bearing athymic mice, 30 min after injection; ref 26 (Zheng et al.); cited from earlier work.
Series [2] relates to PC-3 tumours. The series is described as follows: Dynamic PET scanning with quantitative VOI analysis in PC-3 tumour-bearing mice. Particulars: tail vein injection 100 μl; last 10 min of 20 min scan; N = 3. The series is classed as in vivo, male NMRI nu/nu mice. Put shortly: (§1)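 Male NMRI nu/nu mice, 6–7 weeks old, inoculated s.c. in the right shoulder with ~5×10^6 VCaP or PC-3 cells in PBS. Under isoflurane/oxygen, prone, on a microPET with a heating mat. Test tracer 100 μl (8.1–1.2 MBq) given by tail-vein cannula; dynamic full-body scan for 20 min from injection. Tumour VOIs drawn manually, averaged over two analysts. %ID/g = VOI activity/injected dose ×100; steady-state taken from last 10 min; median, IQR; Mann-Whitney U.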

In series [3] the test system is VCaP tumour and preselected organs. The series is described as follows: Ex vivo biodistribution in VCaP tumour-bearing mice. More on the design: species or system male NMRI nu/nu mice. Particulars: 30 min after injection, 100 μl iv. In short, it runs like this:
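Done after PET. VCaP-bearing mice killed 60 min after i.v. tail-vein 68Ga-labelled bombesin-analogue tracer (300 pmol, 1.5–0.5 MBq), or 30 min after 18F-choline tracer (100 μl, 8.1–1.2 MBq). Gamma-counted: tumour, liver, heart, blood, muscle, tail, kidneys, pancreas and colon. %ID/g corrected for activity left in the tail; mean ± SD, four mice per tracer; unpaired t-test.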

For series [4], the system named is human prostate VCaP xenografts. The series is described as follows: Dynamic PET scanning with quantitative VOI analysis in VCaP tumour-bearing mice. Format: in vivo, male NMRI nu/nu mice. In short, it runs like this: as §1

As for `C[N+](C)([11CH3])CCO` [^11C-choline], the kidney uptake in series [1] is 5.1 ± 1.8 %ID/g.
Regarding `C[N+](C)(C[18F])CCO` [^18F-FCH, N-[^18F]-fluoromethyl-N-(2-hydroxyethyl)-N,N-dimethylammonium], in series [2], the “PC-3 tumour uptake from PET (plateau phase)” value came out at 1.2 ± 0.3 %ID/g. In series [3] (VCaP-bearing mice, N = 4), this compound displayed an uptake in blood of 0.8 ± 0.1 %ID/g tissue, an uptake in heart of 4.7 ± 0.5 %ID/g tissue, an uptake in kidneys of 35.7 ± 4.1 %ID/g and an uptake in liver of 13.0 ± 1.7 %ID/g tissue. For the same compound, in series [3] (VCaP-bearing mice, N = 4), the uptake in muscle is 0.9 ± 0.2 %ID/g tissue and the “uptake in pancreas (GRPR-positive)” value worked out at 3.6 ± 1.0 %ID/g. Also, the “VCaP tumour uptake (biodistribution)” value in series [3] (ex vivo counting) amounted to 2.1 ± 0.4 %ID/g. Moreover, the “time at which tumour uptake reached a plateau phase” value in series [4] (dynamic PET, VCaP tumour, after injection) was “less than 10 min”. The “VCaP tumour uptake determined from PET at steady-state (plateau phase)” value in series [4] (tail vein injection 100 μl, 8.1–1.2 MBq, 10–20 min after injection, N = 8) amounted to 1.6 ± 0.5 %ID/g.
